The values below come from ChEMBL document CHEMBL1629690, “Development of hexadecyloxypropyl tenofovir (CMX157) for treatment of infection caused by wild-type and nucleoside/nucleotide-resistant HIV” (Antimicrob Agents Chemother, 2010).

A short description of data set [1]: Cytotoxicity against human HuH7 cells after 24 hrs by XTT assay. Format: cell-based. The note with it: huh-7, 24 h. In short, it runs like this: (§1)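 Six-concentration growth-inhibition test: 10 to 0.032 μM for the prodrug and TDF, up to 100 μM for TFV, with Triton X-100 run in parallel. Cell lines were split 1:2 the day before and seeded at 5 × 10^3 to 2 × 10^4 cells/well, with adherent lines left overnight. Dendritic cells were derived with GM-CSF/IL-4 for 7 days, then LPS 10 ng/ml for 2 days. Viability was read by XTT.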
(In general: Tetrazolium assays rely on reduction of a dye to a coloured formazan, in cell work by metabolically active cells.)

In data set [2] the test system is PBMC. Briefly: Cellular uptake in PHA/IL-2-stimulated human PBMC at 1 uM assessed as TFV-monophosphate level after 24 hrs by MS/MS analysis. In kind it is ADME, cell-based. In short, it runs like this:
(§2)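 PHA-stimulated (4 μg/ml PHA, 48 to 72 h; 20 U/ml rhIL-2) human PBMCs at 2 × 10^6 cells/ml in RPMI 1640 with 15% FBS, given tenofovir or prodrug (final 0.01 to 10 μM) for 24 h at 37°C. Cells washed three times in cold 0.9% NaCl, counted, and 1 × 10^7 cell aliquots pelleted. TFV, TFV-MP and TFV-PP were separated by ion-pairing reverse-phase LC and detected by positive-ion electrospray MS. Output is pmol per 10^6 cells.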

Data set [3] deals with PBMC. Briefly: Cytotoxicity against PHA/IL-2-stimulated human PBMC after 24 hrs by XTT assay. Format: cell-based. In short, it runs like this: as §1
The subject of data set [4] is PBMC. The data set can be described thus: Cellular uptake in PHA/IL-2-stimulated human PBMC at 10 uM assessed as TFV-monophosphate after 24 hrs by MS/MS analysis. In kind it is ADME, cell-based. In short, it runs like this:
as §2

For data set [5], the system named is Human immunodeficiency virus 1. Briefly: Antiviral activity against HIV1 7303-3 harboring reverse transcriptase 41L/44D/67N/69D/118I/210W/215Y mutant gene infected in human PBMC by ELISA. Format: functional, organism-based. The note with it: Human immunodeficiency virus 1, 7303-3. In short, it runs like this:
(§3)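 Fresh PBMCs pooled from at least two HIV- and HBV-seronegative donors, stimulated with PHA 4 μg/ml for 48–72 h and kept in rhIL-2 20 U/ml. Seeded at 5 × 10^4 cells/well and infected with RT-mutant HIV-1 clones at MOI ~0.1. Nine compound concentrations, triplicate wells, 7-day incubation. EC50 reported as mean ± SD of one to three independent experiments.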
In general terms: ELISA stands for enzyme-linked immunosorbent assay.

Data set [6] concerns HeLa. The data set can be described thus: Cytotoxicity against human HeLa cells after 24 hrs by XTT assay. Format: cell-based. In short, it runs like this: as §1
The test system of data set [7] is Human immunodeficiency virus 1. Briefly: Antiviral activity against HIV1 1617-1 harboring reverse transcriptase 69K/70G/75I/77L/116Y/151M/184V mutant gene infected in human PBMC by ELISA. In kind it is functional, organism-based. The note with it: Human immunodeficiency virus 1, 1617-1. In short, it runs like this:
as §3

For data set [8], the system named is PBMC. The data set can be described thus: Cellular uptake in human PBMC at 1 uM assessed as TFV-diphosphate level after 24 hrs by MS/MS analysis. Format: ADME, cell-based. In short, it runs like this:
(§4)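 Human PBMCs, unstimulated or PHA/IL-2-stimulated, at 2 × 10^6 cells/ml in RPMI 1640 with 15% FBS, exposed 24 h at 37°C to final 0.01, 0.1, 1.0 or 10 μM of the prodrug, or 1.0 or 10 μM tenofovir. After cold saline washes the cells were counted and 1 × 10^7-cell pellets made. TFV, TFV-MP and TFV-PP were measured by ion-pairing LC with positive-ion electrospray MS as pmol/10^6 cells.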

Data set [9] is described as follows: Cytotoxicity against human dendritic cells after 24 hrs by XTT assay. Format: cell-based. In short, it runs like this:
as §1

The nature of data set [10]: Cytotoxicity against human ME180 cells after 24 hrs by XTT assay. In kind it is cell-based. The settings on record: me-180, 24 h. In short, it runs like this: as §1
Data set [11] deals with PBMC. Briefly: Cellular uptake in human PBMC at 10 uM assessed as TFV-monophosphate after 24 hrs by MS/MS analysis. Format: ADME, cell-based. In short, it runs like this:
as §4

The subject of data set [12] is Human immunodeficiency virus 1. Briefly: Antiviral activity against HIV1 8415-2 harboring reverse transcriptase 65R/184V mutant gene infected in human PBMC by ELISA. Format: functional, organism-based. The note with it: Human immunodeficiency virus 1, 8415-2. In short, it runs like this:
as §3

Data set [13] relates to Human immunodeficiency virus 1. Briefly: Antiviral activity against HIV1 71361-1 harboring reverse transcriptase 65R mutant gene infected in human PBMC by ELISA. In kind it is functional, organism-based. The note with it: Human immunodeficiency virus 1, 71361-1. In short, it runs like this: as §3
For data set [14], the system named is Human immunodeficiency virus 1. Briefly: Antiviral activity against HIV1 4755-5 harboring reverse transcriptase 41L/44D/67N/69D/118I/210W/215Y/184V mutant gene infected in human PBMC by ELISA. Format: functional, organism-based. The settings on record: Human immunodeficiency virus 1, 4755-5. In short, it runs like this:
as §3

Data set [15] deals with Human immunodeficiency virus 2. The data set can be described thus: Antiviral activity against HIV2 isolate CBL-20 infected in human PBMC after 48 to 72 hrs by MTS assay. The note with it: Human immunodeficiency virus 2, isolate CBL-20. In kind it is functional, organism-based. In short, it runs like this:
(§5)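 Fresh donor PBMCs, HIV- and HBV-seronegative, were stimulated with 4 μg/ml PHA for 48 to 72 h and kept on 20 U/ml rhIL-2. Cells pooled from at least two donors were seeded at 5 × 10^4 per well and infected at MOI ~0.1. Nine compound concentrations were run in triplicate wells for 7 days.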

Data set [16] relates to Human immunodeficiency virus 2. The data set can be described thus: Antiviral activity against HIV2 isolate CDC310319 infected in human PBMC after 48 to 72 hrs by MTS assay. In kind it is functional, organism-based. The settings on record: Human immunodeficiency virus 2, isolate CDC310319. In short, it runs like this:
as §5

The subject of data set [17] is Human immunodeficiency virus 1. The data set can be described thus: Antiviral activity against HIV1 subtype D isolate 92UG001 infected in human PBMC after 48 to 72 hrs by MTS assay. In kind it is functional, organism-based. The note with it: Human immunodeficiency virus 1, isolate 92UG001. In short, it runs like this: as §5
For data set [18], the system named is Human immunodeficiency virus 1. Briefly: Antiviral activity against HIV1 subtype A isolate 92UG029 infected in human MDM […] by MTS assay. The note with it: Human immunodeficiency virus 1, isolate 92UG029. In kind it is functional, organism-based.
Data set [19] deals with Human immunodeficiency virus 1. The data set can be described thus: Antiviral activity against HIV1 subtype A isolate 92RW009 infected in human PBMC after 48 to 72 hrs by MTS assay. Format: functional, organism-based. The note with it: Human immunodeficiency virus 1, isolate 92RW009. In short, it runs like this: as §5
Data set [20] deals with Human immunodeficiency virus 1. The data set can be described thus: Antiviral activity against HIV1 subtype B isolate ADA infected in human MDM […] by MTS assay. The settings on record: Human immunodeficiency virus 1, isolate ADA. In kind it is functional, organism-based.
Data set [21] deals with Human immunodeficiency virus 1. Briefly: Antiviral activity against HIV1 subtype A isolate 92UG037 infected in human MDM […] by MTS assay. Format: functional, organism-based. The settings on record: Human immunodeficiency virus 1, isolate 92UG037.
The test system of data set [22] is Human immunodeficiency virus 1. The data set can be described thus: Antiviral activity against HIV1 subtype D isolate 92UG046 infected in human PBMC after 48 to 72 hrs by MTS assay. Format: functional, organism-based. The note with it: Human immunodeficiency virus 1, isolate 92UG046. In short, it runs like this:
as §5

The test system of data set [23] is Human immunodeficiency virus 1. Briefly: Antiviral activity against HIV1 subtype B isolate 92TH026 infected in human PBMC after 48 to 72 hrs by MTS assay. The note with it: Human immunodeficiency virus 1, isolate 92TH026. Format: functional, organism-based. In short, it runs like this:
as §5

Data set [24] concerns Human immunodeficiency virus 2. Briefly: Antiviral activity against HIV2 isolate CDC310342 infected in human PBMC after 48 to 72 hrs by MTS assay. In kind it is functional, organism-based. The settings on record: Human immunodeficiency virus 2, isolate CDC310342. In short, it runs like this:
as §5

In data set [25] the test system is Human immunodeficiency virus 1. The data set can be described thus: Antiviral activity against HIV1 subtype E isolate 93TH073 infected in human PBMC after 48 to 72 hrs by MTS assay. In kind it is functional, organism-based. The note with it: Human immunodeficiency virus 1, isolate 93TH073. In short, it runs like this:
as §5

The subject of data set [26] is PBMC. Briefly: Cytotoxicity against human PBMC up to 1000 nM by MTS assay. In kind it is cell-based.
The nature of data set [27]: Cytotoxicity against human MDM up to 1000 nM by MTS assay. In kind it is cell-based.
In data set [28] the test system is Human immunodeficiency virus 1. Briefly: Antiviral activity against HIV1 subtype G isolate RU132 infected in human PBMC after 48 to 72 hrs by MTS assay. In kind it is functional, organism-based. The note with it: Human immunodeficiency virus 1, isolate RU132. In short, it runs like this:
as §5

Data set [29] deals with Human immunodeficiency virus 1. Briefly: Antiviral activity against HIV1 subtype A isolate 92UG037 infected in human PBMC after 48 to 72 hrs by MTS assay. Format: functional, organism-based. The note with it: Human immunodeficiency virus 1, isolate 92UG037. In short, it runs like this: as §5

Molecules are shown by their SMILES. Where only a bound is given, the exact number is not on record here.

In general, EC50 refers to the concentration giving half of the maximal effect. Read a high EC50 as weaker potency. As for `C[C@H](Cn1cnc2c(N)ncnc21)OCP(=O)(O)O` [TENOFOVIR ANHYDROUS], the Activity result in [1], in data set [3], in data set [6], in [9] and in data set [10] was “Non-toxic” in each case. Also, the Drug uptake result in data set [2] (BLD = below limit of detection) is “BLD”; in data set [4] (BLD = below limit of detection), “BLD”; in data set [8], 0.05 pmol/10^6 cells; in data set [11], 0.05 pmol/10^6 cells. The EC50 in [5] is more than 8500 nM; in data set [7], more than 6500 nM; in [12] it was 1000 nM; in data set [13], more than 8000 nM; in data set [14], 5400 nM.

As to `CCCCCCCCCCCCCCCCOCCCOP(=O)(O)CO[C@H](C)Cn1cnc2c(N)ncnc21` [TENOFOVIR EXALIDEX], the Activity entry in [1], in [3], in data set [6], in data set [9], in data set [10] and in data set [26] was “Non-toxic” each time. In data set [27], the Activity entry is listed as “Non-toxic”. Besides, the concentration giving a half-maximal response (EC50) in data set [15] worked out at 3.5 nM; in [16], 3.5 nM; in [17], 2.1 nM; in data set [5] it was 19 nM; in data set [18], 1.3 nM; in data set [19], 3.3 nM. Further, the EC50 came out at 3.1 nM in data set [20]; 1.3 nM in data set [21]; 2.1 nM in data set [22]; 1.5 nM in data set [23]; 5 nM in data set [7]; 3.5 nM in data set [24]. In addition, the EC50 in data set [25] was 2.3 nM; in data set [28], 2.2 nM; in data set [12], 1.8 nM; in [13] it was 13 nM; in [29] it was 3.3 nM; in data set [14], 3.1 nM. Moreover, the Drug uptake in [2] was 0.3 pmol/10^6 cells; in data set [4], 0.9 pmol/10^6 cells; in data set [8], 0.22 pmol/10^6 cells; in [11], 0.12 pmol/10^6 cells.

As to `Cc1cn([C@H]2C[C@H](N=[N+]=[N-])[C@@H](CO)O2)c(=O)[nH]c1=O` [ZIDOVUDINE], the EC50 in [15] came out at 9.3 nM; in [16], 9.3 nM; in data set [17] it was 6.3 nM; in data set [5] it was 3000 nM; in [18] it was 1.2 nM; in [19] it was 14 nM. In addition, the EC50 was 2.7 nM in data set [20]; 1.3 nM in data set [21]; 6.3 nM in data set [22]; 2 nM in data set [23]; more than 340 nM in data set [7]; 9.3 nM in [24]. The EC50 in data set [25] came out at 5.5 nM; in data set [28] it was 4.7 nM; in data set [12], 1.8 nM; in data set [13], 2.7 nM; in data set [29] it was 14 nM; in data set [14] it was 100 nM. The Activity entry in data set [26] and in data set [27] was “Non-toxic” throughout.
